Measured values from publication PMC5903019 (International Journal of Pharmaceutical Investigation, 2017).
In brackets after ≈: the same amount, converted by molar mass. Read-outs that look alike come from different tables or passages of the source. Each block holds one compound with its values, some of them ahead of it.

What was measured:
[1] = cited from earlier work
[2] = cited from earlier work; remark: listed apart in the source
[3] = Thermogravimetric analysis; format: physicochemical
Outline: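 Thermogravimetric analysis of a 5.0 ± 0.5 mg sample in a ceramic pan under nitrogen at 2 bars. The sample was heated from 20°C to 350°C at 10°C/min to obtain the degradation temperature.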

[4] = Saturation solubility of EAPB0503 in solvents by HPLC; format: physicochemical; settings: for solubility: thermodynamic from solid
Outline: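 Solvents, including purified water, were saturated with solid test compound and centrifuged at 5000 g for 5 min. The supernatant was quantified by HPLC on a C8 column using acetonitrile/2 mM ammonium formate pH 3 at 0.6 mL/min with a 12 min run. The column was held at 20°C and detection was by UV. Calibration used DMSO standards from 50–1000 μg/mL.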

[5] = Solubility screening of EAPB0503 in oils; format: physicochemical
Outline: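 5 mg of test compound was added to 1 g of pharmaceutical-grade oil ([…], castor, olive, soybean or sesame). Samples were magnetically stirred for 24 h at 20°C and then checked for complete solubilization.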

[6] = system: tubulin polymerization; settings: cited from earlier work
[7] = system: A375 cell line; settings: cited from earlier work
[8] = rats, i.p.; cited from earlier work

SMILES: CC(=O)O[C@@]12CO[C@@H]1C[C@H](O)[C@@]1(C)C(=O)[C@H](O)C3=C(C)[C@@H](OC(=O)[C@H](O)[C@@H](NC(=O)OC(C)(C)C)c4ccccc4)C[C@@](O)([C@@H](OC(=O)c4ccccc4)[C@H]21)C3(C)C [docetaxel]
Drug loading in LNC ([1]; encapsulated in LNC): 2 mg/mL

SMILES: COc1cc([C@@H]2c3cc4c(cc3[C@@H](O[C@@H]3O[C@@H]5CO[C@@H](C)O[C@H]5[C@H](O)[C@H]3O)[C@H]3COC(=O)[C@H]23)OCO4)cc(OC)c1O [etoposide]
Drug efficiency (encapsulation) in LNC ([1]; formulated in LNC): 56.7 ± 21.3% | Drug loading in LNC ([1]; formulated in LNC): 6.5 ± 3.0 mg/g | Water solubility [2]: 0.978 mg/mL

Degradation temperature (TGA) [3]: 347 °C | Degradation temperature onset (TGA) ([3]; onset): 210 °C | Maximum concentration (solubility) ([4]; Purified water): <0.1 mg/mL | solubility ([4]; dimethyl sulfoxide, organic solvent or mixture): 16.6 mg/mL (≈ 54.5 mM) | solubility ([4]; dimethylacetamide, organic solvent or mixture): 24.8 mg/mL (≈ 81.5 mM) | solubility ([4]; phosphate buffered saline, aqueous buffer): < 0.1 mg/mL | solubility ([4]; purified water, water): < 0.1 mg/mL | Solubility in Labrafac WL 139 ([5]; Labrafac WL 139): higher than 12 mg/g | solubility at 24 h ([5]; Labrafac WL 1349 (semi-synthetic oil), oil or lipid, thermodynamic from solid): 12 mg/mL (≈ 39.4 mM) | Concentration obtainable in vegetable oils ([5]; castor, olive, soybean and sesame oils): ≤ 1000 µg/mL | Solubilization in vegetable oils ([5]; castor, olive, soybean and sesame oils, 5 mg/mL, room temperature): not complete
SMILES: CNc1nc2ccccc2n2c(-c3cccc(OC)c3)cnc12 [EAPB0503, 1-[3-methoxyphenyl]-N-methylimidazo [1,2-a] quinoxalin-4-amine]
Inhibition of the tubulin polymerization [6]: potent inhibition | IC50 ([7]; A375 cell line growth): 0.2 µM | Fold increase activity compared to EAPB0203 ([7]; in vitro activity, human melanoma cell lines): 9 | Bioavailability after intraperitoneal administration [8]: 35%

SMILES: CC(=O)O[C@H]1C(=O)[C@@]2(C)[C@H]([C@H](OC(=O)c3ccccc3)[C@]3(O)C[C@H](OC(=O)[C@H](O)[C@@H](NC(=O)c4ccccc4)c4ccccc4)C(C)=C1C3(C)C)[C@]1(OC(C)=O)CO[C@@H]1C[C@@H]2O [paclitaxel]
Drug loading in LNC ([1]; encapsulated in LNC): 4 mg/mL
